Laboratory results published in publication PMC11389331 (BMC Biology, 2024).

How the values were obtained:
B. dioryctriae [1] = test: Y-tube olfactometer assay; type: in vivo, Baryscapus dioryctriae; settings: 20 μL test chemical vs paraffin oil, chi-square test
Outline: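 Binary Y-tube (1.1 cm diameter, 6 cm base and arms, 60° between arms) used with wasps reared at 25 ± 1 °C, 50 ± 5% RH. One arm held 20 × 50 mm filter paper loaded with 20 μL test chemical; the other held 20 μL paraffin oil. After every five wasps, the tube was cleaned with dehydrated alcohol and air-dried, and odour sides were swapped.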

B. dioryctriae [2] = settings: cited from earlier work

| Compound | behavioral response (attraction) of B. dioryctriae adults (B. dioryctriae [1]) | effect on reproductive efficiency of B. dioryctriae (B. dioryctriae [2]) |
| --- | --- | --- |
| C=C1CC[C@H]2O[C@]2(C)CC[C@@H]2[C@@H]1CC2(C)C [Caryophyllene oxide] | does not attract | – |
| CC1=CCC(C(C)C)=CC1 [g-Terpinene] | significantly attract | – |
| CC1=CCC2CC1C2(C)C (stereo not drawn) [α-Pinene] | significantly attract | – |
| CCCCCC=C(C=O)CCCC [2-butyl-2-octenal] | – | significantly improve |
